We go through one compound from ChEMBL document CHEMBL4342528, “Discovery of a First-in-Class Protein Arginine Methyltransferase 6 (PRMT6) Covalent Inhibitor” (J Med Chem, 2020).

For data set [1], the target named is Protein arginine N-methyltransferase 7 (Homo sapiens) (UniProt Q9NVM4). Briefly: Inhibition of PRMT7 (unknown origin) assessed as reduction in incorporation of [3H]-labeled methyl group into biotinylated substrate using [3H-SAM] at 10 uM incubated for 1 hr by scintillation proximity assay. In short, it runs like this: (§1)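 Panel of 33 methyltransferases (22 PKMTs, 3 DNMTs, 8 PRMTs), each tested at 10 and 50 μM compound. Activity was read as ³H-methyl transfer from ³H-SAM in a radiometric assay done as previously described.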
On the technique in general: Scintillation proximity formats need no separation of bound from free tracer.

A further data set relates to HEK-293T. Briefly: Toxicity in HEK293T cells assessed as reduction in cell viability up to 20 uM incubated for 3 days by CCK8 assay. Type of data set: cell-based. The conditions noted are these: human, 72 h. In short, it runs like this: (§2)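 Cells seeded 1×10^4 per well in triplicate, treated after 24 h with serial dilutions from 20 μM for 3 days; CCK-8 (WST-8) added, 4 h at 37 °C, absorbance at 450 nm; mean ± SD of three replicate experiments.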
On the technique in general: Formazan colour is commonly taken as a measure of viable cells.

For data set [2], the target named is Protein arginine N-methyltransferase 3 (Homo sapiens, UniProt O60678). Briefly: Inhibition of PRMT3 (unknown origin) assessed as reduction in incorporation of [3H]-labeled methyl group into biotinylated substrate using [3H-SAM] at 10 uM incubated for 1 hr by scintillation proximity assay. In a few lines: as §1
For data set [3], the target named is Histone-lysine N-methyltransferase SMYD3 (Homo sapiens) (UniProt Q9H7B4). Nature of the data set: Inhibition of SMYD3 (unknown origin) assessed as reduction in incorporation of [3H]-labeled methyl group into biotinylated substrate using [3H-SAM] at 10 uM incubated for 1 hr by scintillation proximity assay. In short, it runs like this: as §1
Data set [4] concerns the target Protein arginine N-methyltransferase 6 (Homo sapiens, UniProt Q96LA8). Briefly: Covalent binding affinity to human PRMT6 assessed as covalent adduct. formation at 300 uM pre-incubated for 1 hr by mass spectrometry. In a few lines: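 PRMT protein at 15 μM was incubated 1 h at room temperature with a 20-fold molar excess of inhibitor (300 μM). The reaction was quenched with 0.1% aqueous TFA, separated by HPLC (5–95% acetonitrile in water) and analysed by ESI time-of-flight LC/MS for protein–ligand adduct mass.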

Data set [5] has as its target Histone-lysine N-methyltransferase, H3 lysine-79 specific (Homo sapiens) (UniProt Q8TEK3). Nature of the data set: Inhibition of DOT1L (unknown origin) at 10 uM using [3H-SAM] and nucleosome as substrate incubated for 1 hr by scintillation proximity assay. In a few lines:
as §1

The next data set concerns MCF7. Briefly: Toxicity in human MCF7 cells assessed as reduction in cell viability up to 20 uM incubated for 3 days by CCK8 assay. The data set is classed as cell-based. The conditions noted are these: mcf7, 72 h. In a few lines: as §2

The source made the active and inactive calls. The rule behind the calls is not given here.

Chain of Histone-lysine N-methyltransferase, H3 lysine-79 specific (Homo sapiens) (Q8TEK3 whole entry, looked up): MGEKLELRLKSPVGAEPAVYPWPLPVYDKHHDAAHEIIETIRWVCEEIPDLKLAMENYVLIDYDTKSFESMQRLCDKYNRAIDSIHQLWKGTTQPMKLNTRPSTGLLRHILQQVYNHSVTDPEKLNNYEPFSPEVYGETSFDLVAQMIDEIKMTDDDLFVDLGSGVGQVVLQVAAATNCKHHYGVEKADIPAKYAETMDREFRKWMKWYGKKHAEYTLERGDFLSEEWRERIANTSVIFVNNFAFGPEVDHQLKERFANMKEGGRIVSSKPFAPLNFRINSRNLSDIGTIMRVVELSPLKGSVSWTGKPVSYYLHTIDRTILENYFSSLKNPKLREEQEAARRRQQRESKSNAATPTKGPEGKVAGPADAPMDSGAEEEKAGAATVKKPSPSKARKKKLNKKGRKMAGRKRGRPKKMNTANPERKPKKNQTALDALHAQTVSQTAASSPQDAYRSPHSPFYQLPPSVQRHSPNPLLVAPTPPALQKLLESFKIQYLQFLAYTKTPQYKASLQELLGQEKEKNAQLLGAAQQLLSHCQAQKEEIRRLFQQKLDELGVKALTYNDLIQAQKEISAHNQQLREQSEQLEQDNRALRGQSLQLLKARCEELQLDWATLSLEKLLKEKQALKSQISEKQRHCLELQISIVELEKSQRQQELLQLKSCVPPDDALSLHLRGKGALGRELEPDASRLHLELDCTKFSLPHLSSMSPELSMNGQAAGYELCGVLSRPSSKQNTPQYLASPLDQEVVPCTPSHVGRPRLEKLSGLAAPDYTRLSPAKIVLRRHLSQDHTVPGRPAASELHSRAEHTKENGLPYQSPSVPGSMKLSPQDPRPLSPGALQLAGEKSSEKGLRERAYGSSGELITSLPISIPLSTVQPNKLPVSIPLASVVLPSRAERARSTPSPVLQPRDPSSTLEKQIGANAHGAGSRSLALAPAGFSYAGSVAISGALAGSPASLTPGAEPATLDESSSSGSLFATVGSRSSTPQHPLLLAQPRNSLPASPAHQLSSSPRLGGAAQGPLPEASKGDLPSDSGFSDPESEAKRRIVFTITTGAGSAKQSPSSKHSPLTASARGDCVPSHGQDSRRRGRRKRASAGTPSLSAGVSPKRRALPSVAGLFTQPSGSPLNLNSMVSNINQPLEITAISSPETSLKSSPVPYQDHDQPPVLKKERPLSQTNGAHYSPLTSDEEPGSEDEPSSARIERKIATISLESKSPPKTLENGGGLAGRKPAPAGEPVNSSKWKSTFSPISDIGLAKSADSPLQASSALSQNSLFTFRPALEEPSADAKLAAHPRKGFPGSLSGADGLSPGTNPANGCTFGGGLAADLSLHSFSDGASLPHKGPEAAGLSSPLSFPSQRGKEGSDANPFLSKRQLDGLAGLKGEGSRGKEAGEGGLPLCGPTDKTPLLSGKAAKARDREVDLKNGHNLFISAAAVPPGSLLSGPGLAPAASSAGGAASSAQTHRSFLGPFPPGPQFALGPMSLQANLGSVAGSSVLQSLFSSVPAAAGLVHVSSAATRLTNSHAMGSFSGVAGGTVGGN
Chain of Histone-lysine N-methyltransferase SMYD3 (Homo sapiens) (Q9H7B4 whole entry): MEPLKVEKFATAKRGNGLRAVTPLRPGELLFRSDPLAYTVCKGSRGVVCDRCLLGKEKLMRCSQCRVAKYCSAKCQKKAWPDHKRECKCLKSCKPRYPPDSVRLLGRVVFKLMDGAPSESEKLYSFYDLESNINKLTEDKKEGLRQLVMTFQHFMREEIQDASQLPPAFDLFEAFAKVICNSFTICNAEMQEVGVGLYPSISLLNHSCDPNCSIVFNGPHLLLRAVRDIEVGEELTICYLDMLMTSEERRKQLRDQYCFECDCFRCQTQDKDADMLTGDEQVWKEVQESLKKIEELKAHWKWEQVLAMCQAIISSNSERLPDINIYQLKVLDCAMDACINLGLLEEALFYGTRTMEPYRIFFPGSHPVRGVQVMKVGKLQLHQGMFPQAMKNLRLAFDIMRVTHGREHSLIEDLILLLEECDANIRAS
Chain of Protein arginine N-methyltransferase 6 (Q96LA8 whole entry, looked up): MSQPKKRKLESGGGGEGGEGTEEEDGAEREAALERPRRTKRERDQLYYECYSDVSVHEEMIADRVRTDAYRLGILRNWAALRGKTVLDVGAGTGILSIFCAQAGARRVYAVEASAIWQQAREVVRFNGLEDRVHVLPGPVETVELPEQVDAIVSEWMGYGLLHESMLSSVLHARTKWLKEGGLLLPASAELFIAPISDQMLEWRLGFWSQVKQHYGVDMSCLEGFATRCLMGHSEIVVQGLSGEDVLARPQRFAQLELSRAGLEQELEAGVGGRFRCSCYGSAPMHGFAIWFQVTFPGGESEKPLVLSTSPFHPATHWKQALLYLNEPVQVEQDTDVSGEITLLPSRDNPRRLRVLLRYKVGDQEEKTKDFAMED
Chain of Protein arginine N-methyltransferase 7 (Homo sapiens) (Q9NVM4 whole entry): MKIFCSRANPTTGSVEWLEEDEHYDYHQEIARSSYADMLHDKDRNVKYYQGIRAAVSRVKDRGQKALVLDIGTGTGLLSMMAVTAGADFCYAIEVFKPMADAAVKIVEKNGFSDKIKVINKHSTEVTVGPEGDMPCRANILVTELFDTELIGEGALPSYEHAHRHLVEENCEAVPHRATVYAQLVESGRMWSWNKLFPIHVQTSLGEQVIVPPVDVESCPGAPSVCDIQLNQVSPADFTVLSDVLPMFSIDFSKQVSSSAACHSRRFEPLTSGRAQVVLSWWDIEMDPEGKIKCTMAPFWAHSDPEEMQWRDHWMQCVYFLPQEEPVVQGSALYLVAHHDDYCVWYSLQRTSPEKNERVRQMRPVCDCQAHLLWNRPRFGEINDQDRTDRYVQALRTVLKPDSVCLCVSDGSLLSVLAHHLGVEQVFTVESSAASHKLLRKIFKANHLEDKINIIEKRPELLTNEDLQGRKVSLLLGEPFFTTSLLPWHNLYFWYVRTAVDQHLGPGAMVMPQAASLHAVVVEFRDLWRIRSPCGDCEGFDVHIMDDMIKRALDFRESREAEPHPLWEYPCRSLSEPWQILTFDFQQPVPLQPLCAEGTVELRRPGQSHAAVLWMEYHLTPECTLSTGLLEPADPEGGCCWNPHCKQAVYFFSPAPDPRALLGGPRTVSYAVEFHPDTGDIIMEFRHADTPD
Chain of Protein arginine N-methyltransferase 3 (O60678 2-531 limits assumed): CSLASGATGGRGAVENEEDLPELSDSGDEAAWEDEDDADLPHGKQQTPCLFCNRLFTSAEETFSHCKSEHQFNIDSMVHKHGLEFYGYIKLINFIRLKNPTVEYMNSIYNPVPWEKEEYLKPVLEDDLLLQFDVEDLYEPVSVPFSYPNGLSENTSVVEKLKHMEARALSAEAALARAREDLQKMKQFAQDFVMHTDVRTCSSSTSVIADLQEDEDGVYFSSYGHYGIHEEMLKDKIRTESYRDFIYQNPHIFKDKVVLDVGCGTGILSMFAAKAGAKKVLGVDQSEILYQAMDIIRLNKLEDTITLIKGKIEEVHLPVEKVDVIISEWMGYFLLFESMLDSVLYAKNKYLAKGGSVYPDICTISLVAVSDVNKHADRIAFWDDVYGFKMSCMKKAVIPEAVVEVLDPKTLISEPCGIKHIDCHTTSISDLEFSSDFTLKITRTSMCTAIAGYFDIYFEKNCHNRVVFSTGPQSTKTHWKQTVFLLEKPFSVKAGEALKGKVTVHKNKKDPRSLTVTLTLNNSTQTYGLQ

The term inhibition denotes the percentage by which the read-out fell short of the control. Regarding `C=CC(=O)Nc1cccc(-c2c[nH]cc2CN(C)CCN)c1`, the inhibition result in data set [1], in data set [3] and in data set [5] was “inactive” in each case. The Activity result in the data set on HEK-293T and in the data set with MCF7 was “Non-Toxic” each time. Further, in data set [2], the inhibition was more than 90%. Besides, the result in data set [4] was Active.
